Assay results taken from ChEMBL document CHEMBL3045981, “Synthesis and insecticidal activities of novel N-sulfenyl-N'-tert-butyl-N,N'-diacylhydrazines. 2. N-substituted phenoxysulfenate derivatives” (2008).
Values after ≈ are worked out from the molar mass of the structure shown.

Experiments:
Assay type in all cases: functional
Mythimna separata [1] = test: Stomach toxicity against Mythimna separata (Oriental armyworm) fourth-instar larvae reared on compound pre-treated corn leaves assessed as insect mortality at 2.5 mg/kg measured 4 days post compound treatment
Mythimna separata [2] = test: Stomach toxicity against Mythimna separata (Oriental armyworm) fourth-instar larvae reared on compound pre-treated corn leaves assessed as insect mortality at 5 mg/kg measured 4 days post compound treatment
Mythimna separata [3] = test: Stomach toxicity against Mythimna separata (Oriental armyworm) fourth-instar larvae reared on compound pre-treated corn leaves assessed as insect mortality at 50 mg/kg measured 4 days post compound treatment
Mythimna separata [4] = test: Stomach toxicity against Mythimna separata (Oriental armyworm) fourth-instar larvae reared on compound pre-treated corn leaves assessed as insect mortality at 25 mg/kg measured 4 days post compound treatment
Mythimna separata [5] = test: Stomach toxicity against Mythimna separata (Oriental armyworm) fourth-instar larvae reared on compound pre-treated corn leaves assessed as insect mortality at 10 mg/kg measured 4 days post compound treatment
Spodoptera litura [6] = test: Contact toxicity against Spodoptera litura fourth-instar larvae exposed to compound on thoracic tergite region assessed as insect mortality measured 48 hr post compound treatment
Method in brief: (§1)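 Topical application: each fourth-instar larva received 1 µL of acetone dilution on the thoracic tergite via automatic microapplicator; five to seven concentrations. Acetone-only control. Usually 40 insects per dose, four replicates. Larvae returned to standard rearing at 25 ± 1 °C. Mortality read 48 h after treatment, Abbott-corrected, and LD50 (median lethal dose) derived.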

Helicoverpa armigera = test: Contact toxicity against Helicoverpa armigerafourth-instar larvae exposed to compound on thoracic tergite region assessed as insect mortality measured 48 hr post compound treatment; method in brief: as §1
Spodoptera litura [7] = test: Stomach toxicity against Spodoptera litura third-instar larvae reared on compound pre-treated cabbage leaves assessed as insect mortality measured 3 days post compound treatment
Method in brief: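 Leaf-dip: cabbage leaf discs (5 cm × 3 cm) dipped 3 s in test solution, air-dried, placed singly in 80 cm³ boxes. Five third-instar larvae per disc. Water- and acetone-treated leaves as controls. Held at 25 ± 1 °C. Mortality scored on a dead/alive basis 3 days after treatment and Abbott-corrected.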

Ostrinia furnacalis = test: Contact toxicity against Ostrinia furnacalis (Asian corn borer) fourth-instar larvae exposed to compound on thoracic tergite region assessed as insect mortality measured 48 hr post compound treatment; method in brief: as §1

Structure (SMILES)	mortality at 2.5 mg/kg (Mythimna separata [1]) [%]	mortality at 5 mg/kg (Mythimna separata [2]) [%]	also measured
CCc1ccc(C(=O)N(N(SOc2c(Cl)cc(Cl)cc2Cl)C(=O)c2cc(C)cc(C)c2)C(C)(C)C)cc1	50	90	–
CC(C)(C)N(NC(=O)c1ccccc1)C(=O)c1ccccc1 [RH-5849]	–	–	mortality at 50 mg/kg (Mythimna separata [3]): 100%; mortality at 25 mg/kg (Mythimna separata [4]): 70%; mortality at 10 mg/kg (Mythimna separata [5]): 0%
CC(C)(C)N(C(=O)c1ccc(Cl)cc1)N(SOc1ccc(Cl)cc1)C(=O)c1ccccc1	0	30	mortality at 25 mg/kg (Mythimna separata [4]): 100%; mortality at 10 mg/kg (Mythimna separata [5]): 100%
Cc1ccc(OSN(C(=O)c2ccccc2)N(C(=O)c2ccccc2)C(C)(C)C)cc1	–	–	mortality at 50 mg/kg (Mythimna separata [3]): 100%; mortality at 25 mg/kg (Mythimna separata [4]): 80%; mortality at 10 mg/kg (Mythimna separata [5]): 10%
CCc1ccc(C(=O)N(N(SOc2ccc(C(=O)OC)cc2)C(=O)c2cc(C)cc(C)c2)C(C)(C)C)cc1	100	100	–
CCc1ccc(C(=O)N(N(SOc2ccccc2C)C(=O)c2cc(C)cc(C)c2)C(C)(C)C)cc1	60	100	–
CCc1ccc(C(=O)N(N(SOc2ccccc2OC)C(=O)c2cc(C)cc(C)c2)C(C)(C)C)cc1	80	90	–
CCc1ccc(C(=O)N(N(SOc2cccc(C)c2)C(=O)c2cc(C)cc(C)c2)C(C)(C)C)cc1	70	95	–
Cc1cc(C)cc(C(=O)N(N(SOc2ccc(Cl)cc2)C(=O)c2ccc3c(c2C)OC(C)C3)C(C)(C)C)c1 (stereo not drawn)	90	100	–
CCc1ccc(C(=O)N(N(SOc2ccc(C)cc2)C(=O)c2cc(C)cc(C)c2)C(C)(C)C)cc1	30	100	–
CCc1ccc(C(=O)N(N(SOc2cccc(Cl)c2)C(=O)c2cc(C)cc(C)c2)C(C)(C)C)cc1	80	90	–
CC(C)(C)N(C(=O)c1ccccc1)N(SOc1ccccc1)C(=O)c1ccccc1	–	–	mortality at 50 mg/kg (Mythimna separata [3]): 100%; mortality at 25 mg/kg (Mythimna separata [4]): 100%; mortality at 10 mg/kg (Mythimna separata [5]): 0%
CCc1ccc(C(=O)N(N(SOc2ccc(Br)cc2)C(=O)c2cc(C)cc(C)c2)C(C)(C)C)cc1	50	100	–
COc1cccc(C(=O)N(N(SOc2ccc(Cl)cc2)C(=O)c2cc(C)cc(C)c2)C(C)(C)C)c1C	100	100	–
CCc1ccc(C(=O)N(N(SOc2ccccc2Cl)C(=O)c2cc(C)cc(C)c2)C(C)(C)C)cc1	80	95	–
CC(C)(C)N(NC(=O)c1ccc(Cl)cc1)C(=O)c1ccccc1 [HALOFENOZIDE]	10	70	mortality at 50 mg/kg (Mythimna separata [3]): 100%
CCc1ccc(C(=O)N(N(SOc2ccc(C)c(C)c2)C(=O)c2cc(C)cc(C)c2)C(C)(C)C)cc1	10	70	–
CCc1ccc(C(=O)N(N(SOc2ccc(-c3ccccc3)cc2)C(=O)c2cc(C)cc(C)c2)C(C)(C)C)cc1	90	100	–
CCc1ccc(C(=O)N(N(SOc2ccc(OC)cc2)C(=O)c2cc(C)cc(C)c2)C(C)(C)C)cc1	80	100	–
Cc1cc(C)cc(C(=O)N(NC(=O)c2ccc3c(c2C)OC(C)C3)C(C)(C)C)c1 (stereo not drawn) [FUXIAN]	90	100	–
CCc1ccc(C(=O)N(N(SOc2ccccc2Br)C(=O)c2cc(C)cc(C)c2)C(C)(C)C)cc1	30	100	–
CC(C)(C)N(C(=O)c1ccccc1)N(SOc1ccc(Cl)cc1)C(=O)c1ccccc1	–	–	mortality at 50 mg/kg (Mythimna separata [3]): 100%; mortality at 25 mg/kg (Mythimna separata [4]): 100%; mortality at 10 mg/kg (Mythimna separata [5]): 0%
CCc1ccc(C(=O)N(N(SOc2cccc(C(=O)OC)c2)C(=O)c2cc(C)cc(C)c2)C(C)(C)C)cc1	80	90	–
CCc1ccc(C(=O)N(N(SOc2ccccc2C(=O)OC)C(=O)c2cc(C)cc(C)c2)C(C)(C)C)cc1	60	100	–
CCc1ccc(C(=O)NN(C(=O)c2cc(C)cc(C)c2)C(C)(C)C)cc1 [TEBUFENOZIDE]	55	95	LD50 (Spodoptera litura [6]): 527 mg/kg; LD50 (Helicoverpa armigera): 1310 mg/kg; LC50 (Spodoptera litura [7]): 11.2 µg/mL (≈ 31.7 µM); LD50 (Ostrinia furnacalis): 59.4 mg/kg; mortality at 10 mg/kg (Mythimna separata [5]): 100%
CCc1ccc(C(=O)N(N(SOc2ccccc2)C(=O)c2cc(C)cc(C)c2)C(C)(C)C)cc1	70	90	mortality at 50 mg/kg (Mythimna separata [3]): 100%; mortality at 25 mg/kg (Mythimna separata [4]): 100%; mortality at 10 mg/kg (Mythimna separata [5]): 100%
COc1cccc(C(=O)NN(C(=O)c2cc(C)cc(C)c2)C(C)(C)C)c1C [METHOXYFENOZIDE]	100	100	–
CCc1ccc(C(=O)N(N(SOc2cccc(OC)c2)C(=O)c2cc(C)cc(C)c2)C(C)(C)C)cc1	50	100	–
CCc1ccc(C(=O)N(N(SOc2ccc(Cl)cc2Cl)C(=O)c2cc(C)cc(C)c2)C(C)(C)C)cc1	40	90	–
